Assay outcomes: PubChem BioAssay, Sanford-Burnham Center for Chemical Genomics
SENP7 block = inhibitors of human SENP7 protease; hit rate 1.5% among 330,000; inhibition, % at 5 µM; AID 434973; recombinant SENP7, Z-RLRGG-aminoluciferin luminescence, 40 min; Q9BQF6;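 active means inhibition above about 50% at the single test dose, limit read from the data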;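 further: plate controls were DMSO with enzyme for no effect and no enzyme buffer wells for full effect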
Target sequence (Q9BQF6 706-1050 limits assumed): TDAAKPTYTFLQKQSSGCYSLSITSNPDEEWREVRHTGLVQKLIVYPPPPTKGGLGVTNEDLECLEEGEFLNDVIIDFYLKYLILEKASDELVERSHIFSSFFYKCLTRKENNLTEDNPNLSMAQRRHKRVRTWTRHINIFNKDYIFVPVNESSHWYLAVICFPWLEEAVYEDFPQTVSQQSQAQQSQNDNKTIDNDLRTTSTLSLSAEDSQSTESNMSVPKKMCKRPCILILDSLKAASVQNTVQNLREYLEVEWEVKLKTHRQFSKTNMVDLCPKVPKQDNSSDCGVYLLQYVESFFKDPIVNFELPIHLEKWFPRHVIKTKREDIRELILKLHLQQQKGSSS
SENP8 block-1 = SENP8 protease inhibition; Q96LD8; purified SENP8, Z-RLRGG-aminoluciferin cleavage, luminescence; inhibition, % at 10 µM; hit rate 1.2% among 330,000; AID 2540; in the data active means inhibition above about 50%
Target sequence (Q96LD8 whole entry, looked up): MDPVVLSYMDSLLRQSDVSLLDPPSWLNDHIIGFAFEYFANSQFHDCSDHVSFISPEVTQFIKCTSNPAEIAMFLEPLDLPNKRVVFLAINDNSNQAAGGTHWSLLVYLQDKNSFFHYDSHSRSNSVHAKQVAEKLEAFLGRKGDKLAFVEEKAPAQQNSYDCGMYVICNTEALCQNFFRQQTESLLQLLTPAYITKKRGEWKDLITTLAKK
SENP8 block-2 = SENP8 (human) protease inhibition. hit rate 0.64% among 360,000. recombinant SENP8, Nedd8 substrate fluorescence. inhibition, % at 20 µM; in the data active means inhibition mostly above about 40%, no sharp cut-off; inactive means mostly below about 27%
SENP6 block = blocks the human protease SENP6; Q9GZR1; Recombinant SENP6 catalytic domain, aminoluciferin luminescence; inhibition, % at 10 µM; hit rate 1.8% among 330,000;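 active means inhibition above about 50% at the single tested dose, limit read from the data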;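 further: plate controls were DMSO wells with enzyme for no effect and DMSO wells lacking enzyme for full effect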
SENP1 FRET inh = inhibitors of human SENP1 SUMO protease catalytic domain. Q9P0U3. recombinant SENP1 catalytic domain, CyPet-SUMO1-YPet FRET cleavage. inhibition, % at 10 µM. hit rate 0.21% among 360,000. AID 624204;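 active means inhibition at least 30% at 10 µM, raw YFP signal under a set limit, fluorescence ratio 0.5 to 1.5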;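 further: 0% = enzyme with DMSO and 100% = no enzyme wells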
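Compound: 10 µM single point, 0.5% DMSO; Test system: hSENP1 catalytic domain, recombinant; Timing: 50 min reaction at room temperature; Technique: FRET, CFP and YFP emission; Control set: no-enzyme wells low, DMSO-plus-enzyme wells high control.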
SENP8 conf = confirmation of human SENP8 protease inhibitors | hit rate 40% among 6,200 | inhibition, % at 12.5 µM | AID 488912 | Recombinant SENP8, Z-RLRGG-aminoluciferin luminescence, 60 min | shares compounds with SENP7 block;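 active means mean inhibition across replicates above about 50%, limit read from the data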
SENP6 conf = confirmation of human SENP6 protease inhibitors. inhibition, % at 12.5 µM. recombinant SENP6, Z-RLRGG-aminoluciferin luminescence. shares compounds with SENP7 block. hit rate 58% among 6,200
SENP7 conf = confirmation of human SENP7 protease inhibitors. shares compounds with SENP7 block. recombinant SENP7, Z-RLRGG-aminoluciferin luminescence, 40 min. inhibition, % at 12.5 µM. hit rate 69% among 6,200. AID 488917
Casp3 SENP sel = caspase-3 inhibition (SENP selectivity assay). AID 488918. hit rate 60% among 6,200. inhibition, % at 12.5 µM. purified caspase-3, Z-DEVD-aminoluciferin luminescence, 60 min. shares compounds with SENP7 block;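 active means mean inhibition above about 50%, limit read from the data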;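 further: plate controls were enzyme with DMSO for no effect and wells without caspase-3 for full effect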
Luc interf = luminescence interference (SENP counter-screen); shares compounds with SENP7 block; Pre-incubated SENP8/Z-RLRGG-aminoluciferin, luciferase luminescence interference; inhibition, % at 12.5 µM; hit rate 39% among 6,200;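 active means mean inhibition above about 50% when retested at one dose, limit read from the data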;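 further: plate controls were DMSO wells with completed reaction for no effect and substrate without enzyme for full effect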
* marks the source's active call; other numbers are inactive results; · = no result given. Only some compounds are listed: those with a hit (about 2.5% of all), similar ones and a draw of the others.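 How the source made its calls, unless noted: active means mean inhibition above about 50% in the one-dose retest (limit read from the data); inactive means the rest.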

SMILES	SENP7 block	SENP8 block-1	SENP8 block-2	SENP6 block	SENP1 FRET inh	SENP8 conf	SENP6 conf	SENP7 conf	Casp3 SENP sel	Luc interf
Fc1ccc2nc(Nc3ccccc3)sc2c1	72*	64*	7	47	-1	81*	81*	95*	58*	82*
Cc1nn(-c2ccc(C(=O)O)cc2)c(N)c1-c1ccccc1	0	-9	17	12	0	·	·	·	·	·
O=C(CSCc1ccccc1)Nc1ccc(F)c(F)c1	-7	-12	13	-22	2	·	·	·	·	·
c1ccc([C@H]2CN3C(=N2)Sc2ccccc23)cc1	88*	89*	14	93*	1	93*	93*	100*	88*	92*
COCc1cc(CNC(=O)C2CCC(=O)N(Cc3cccc(OC)c3)C2)[nH]n1 (centres undefined)	-7	-9	9	-16	2	·	·	·	·	·
Cc1cc(NC(=O)CSc2ccc(-c3nc4cc(C)c(C)cc4[nH]3)cn2)no1	51*	0	-301	6	-19	-4	0	8	6	5
COc1ccc(C/C(N)=N/OC(=O)CCc2ccccc2)cc1	4	-7	4	-8	1	·	·	·	·	·
CC(C)NC(=O)C1(C)CSCC(=O)N1CCOc1ccccc1 (centres undefined)	·	·	11	·	0	·	·	·	·	·
O=C(N/N=C/c1ccc([N+](=O)[O-])cc1)c1[nH]ncc1Br	85*	72*	20	86*	-1	-4	9	48	88*	15
N#C/C(=N\O)c1nc2ccccc2s1	-8	-13	7	-19	-23	·	·	·	·	·
Cc1cc(NC2CCCC2)n2nc(C)c(-c3ccccc3)c2n1	1	4	-276	-5	1	·	·	·	·	·
N=c1oc2ccccc2cc1C(=O)Nc1cccc(F)c1	92*	56*	9	66*	0	43	35	29	62*	2
O=S(=O)(c1ccc2c(c1)CCCC2)N1CCNCC1	10	-2	8	9	1	·	·	·	·	·
COc1ccc(NC(=O)CN2C(=O)CSC(C)C2=O)cc1 (centres undefined)	5	-4	5	-6	2	·	·	·	·	·
CC1(C)Oc2ccc(NC(=O)C3COc4ccccc4O3)cc2O1 (centres undefined)	48	27	30	66*	-1	72*	72*	93*	71*	77*
CC(C)N=Cc1c(O)[nH]c2ccccc12	0	-4	16	-8	2	·	·	·	·	·
O=C(O)CCC(=O)c1ccc2c(c1)OCCCO2	-1	-12	12	1	3	·	·	·	·	·
O=C(N/N=C/c1ccccc1)c1n[nH]c2c1CCCC2	50*	47	-2	58*	3	12	39	69*	76*	13
O=C(Nc1ncc([N+](=O)[O-])s1)c1ccco1	92*	91*	16	92*	-39	93*	93*	102*	98*	66*
CCOc1ccc2nc(N3CCCCCC3)sc2c1	62*	37	2	55*	2	51*	55*	84*	50*	57*
Cc1cccc2sc(NC(=O)c3ccc(NS(=O)(=O)c4cccs4)cc3)nc12	45	70*	-326	86*	-1	2	81*	6	31	26
N#C/C(=N\Nc1ccc([N+](=O)[O-])cc1)C(N)=S	92*	91*	47*	98*	10	97*	98*	102*	97*	90*
COc1ccc(/C=C(\C#N)C(=O)OCC(=O)Nc2ccc(-c3nc4ccc(C)cc4s3)cc2)cc1	53*	16	-425	-1	-28	24	20	45	26	54*
C/C(=N\OCc1cccc(C(=O)O)c1)c1ccc(Cl)cc1	101*	97*	21	97*	-1	99*	100*	103*	97*	98*
C[C@@H]1O[C@H](C2CCCC2)Cc2[nH]c(=S)[nH]c(=O)c21	·	·	15	·	-3	·	·	·	·	·
SMILES	SENP7 block	SENP8 block-1	SENP8 block-2	SENP6 block	SENP1 FRET inh	SENP8 conf	SENP6 conf	SENP7 conf	Casp3 SENP sel	Luc interf
O=C(N/N=C/c1ccc(C(F)(F)F)cc1)c1ccc(O)cc1	5	-1	10	-3	0	·	·	·	·	·
CC(O)[C@H]1CNC(=O)C(=O)N1CCCCC1CCCCC1 (some centres undefined)	-20	-18	16	-20	0	·	·	·	·	·
CC(C)CC(N)c1csc(NC(=O)Nc2ccccc2C(C)(C)C)n1 (centres undefined)	·	·	23	·	2	·	·	·	·	·
O=C(OCc1nnc(-c2ccccc2)o1)c1cc(S(=O)(=O)N2CCOCC2)ccc1F	3	6	12	-3	0	·	·	·	·	·
CC(C)(C)c1ccc(C(=O)Nc2cnccn2)cc1	55*	29	10	52*	-3	38	47	60*	63*	30
O=C1NC2NC(=O)N(C(Cc3ccccc3)C(=O)O)C2N1 (centres undefined)	5	2	17	60*	4	-26	-24	-11	-6	-8
COc1ccccc1NC(=O)Nc1ccc(-n2ccc(C(F)(F)F)n2)cc1	82*	73*	14	80*	0	76*	82*	93*	44	69*
Cc1ccc(NC(=O)c2noc3c2CCCCC3)cc1	19	7	9	34	3	·	·	·	·	·
CC[C@]1(C(=O)OC)[C@H]2C(=O)N(C)C(=O)[C@H]2[C@H]2CN(C)C(=NC3CCCCC3)N21	0	·	14	·	6	·	·	·	·	·
CCOC(=O)c1c(S(=O)(=O)NCC(=O)Nc2cccc(C)c2)c(C)n(C)c1C	3	-6	9	1	-1	·	·	·	·	·
Cc1ccc(NC(=O)O/N=C/c2c(C)nn(C(C)(C)C)c2C)cc1Cl	52*	47	13	52*	1	10	46	42	1	-3
Cn1c(Cl)nc2ccccc21	-4	2	35	4	2	·	·	·	·	·
COc1ccc(C(=O)Nc2nnc(SCC(=O)NC3CCCC3)s2)c(OC)c1	63*	37	-47	64*	0	15	12	12	18	4
CCOC(=O)c1c(C)oc2c1cc(O)c1ccccc12	72*	26	-48	29	4	3	13	7	6	-2
Cc1ccc(C(=O)Nc2ncc(C)s2)s1	57*	45	-9	61*	0	54*	55*	86*	80*	32
O=C(CSc1nc2ccccc2o1)Nc1nccs1	4	5	7	1	2	·	·	·	·	·
NS(=O)(=O)c1ccc(S(=O)(=O)N2CCCC(c3ccccc3)C2)cc1 (centres undefined)	·	·	13	·	0	·	·	·	·	·
COc1ccccc1CNC(=O)/C=C/c1ccc(Br)o1	1	-2	-13	-6	-19	·	·	·	·	·
